The source made the active and inactive calls. The rule behind the calls is not given here.
How the values were obtained:
[1] = target: T1, Voltage-gated potassium channel, KQT; KCNQ2(Kv7.2)/KCNQ3(Kv7.3) (Homo sapiens) (UniProt O43526+O43525); assay: Activation of Kv7.2/Kv7.3 channel (unknown origin) expressed in CHO cells assessed as leftward shift change in half activation potential at 1 uM measured after 24 hrs by whole cell patch clamp based electrophysiological method; settings: filed as activator
[2] = target: T1, Voltage-gated potassium channel, KQT; KCNQ2(Kv7.2)/KCNQ3(Kv7.3) (Homo sapiens); assay: Activation of Kv7.2/Kv7.3 channel (unknown origin) expressed in CHO cells at -80 mV measured after 24 hrs by whole cell patch clamp based electrophysiological method; settings: filed as activator
[3] = Photo stability of compound in saline at 10 uM irradiated with UV for 3 hrs by HPLC analysis; assay type: physicochemical; settings: buffer
In short: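 Compounds in DMSO diluted into buffered aqueous solution pH 7.4 to a final 10 µM. Irradiated in 1 cm quartz cells by a 150 W UV lamp at 20 cm for 3 h; dark controls held at 37 °C. Aliquots analysed by UHPLC on C18 with TFA water/ACN gradient: 220 nm for loss of parent, 550 nm for phenazine/phenazinium dimers.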

[4] = test system: Mus musculus; assay: Anticonvulsant activity in PTZ induced C57BL/6 mouse acute seizure model assessed as seizure score at 3 mg/kg, ip pretreated for 30 mins followed by PTZ injection and measured upto 30 mins by Liittjohann's scale analysis; assay type: functional; settings: time 60 min, 1 h
In short: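 Male C57Bl/6 mice given drug i.p. in saline with 2% Tween-20 and 2% PEG-400 (0.01 mL/g), 30 min before PTZ 100 mg/kg s.c. Observed in Plexiglass boxes for 30 min. Maximal severity scored on the revised Lüttjohann 9-point scale (0–8), latency to maximal seizure recorded. One-way ANOVA with Tukey.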

[5] = target: T1, Voltage-gated potassium channel, KQT; KCNQ2(Kv7.2)/KCNQ3(Kv7.3) (Homo sapiens); assay: Activation of Kv7.2/Kv7.3 channel (unknown origin) expressed in CHO cells assessed as slope of fluorescent signal at 10 uM by FluxOR fluorescent dye based assay; assay type: cell-based; settings: filed as activator
In short: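 CHO clone stably expressing Kv7.2/Kv7.3 (PiggyBac, puromycin 4 µg/mL), seeded 1.6 × 10^4 cells/well on poly-D-lysine, assayed 24 h later. FluxOR II thallium flux, wash method, ex 485/em 520 nm. Tl+ stimulus buffer added after 5 s, read every 1 s for 50 s. Initial slope taken from 5–15 s. Vehicle 0.1% DMSO, 10 µM retigabine reference; only runs with Z' > 0.5 kept; ≥3 experiments.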

[6] = target: T1, Voltage-gated potassium channel, KQT; KCNQ2(Kv7.2)/KCNQ3(Kv7.3) (Homo sapiens); assay: Activation of Kv7.2/Kv7.3 channel (unknown origin) expressed in CHO cells assessed as half activation potential measured after 24 hrs by whole cell patch clamp based electrophysiological method; settings: filed as activator
[7] = test system: Mus musculus; assay: Anticonvulsant activity in PTZ induced C57BL/6 mouse acute seizure model assessed as seizure score at 0.3 mg/kg, ip pretreated for 30 mins followed by PTZ injection and measured upto 30 mins by Liittjohann's scale analysis; assay type: functional; settings: time 60 min, 1 h
In short: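 Male C57Bl/6 mice, drug in saline with 2% Tween-20 and 2% PEG-400, given i.p. at 0.01 mL/g 30 min before PTZ (100 mg/kg s.c. in saline). Animals watched in clear boxes for 30 min. Maximal severity was scored on the revised Lüttjohann 9-point scale (0 whisker trembling to 8 wild jumping). Group mean reported.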

[8] = Toxicity in PTZ induced C57BL/6 mouse acute seizure model assessed as in mortality at 0.3 mg/kg, ip; assay type: organism-based; settings: in vivo
In short: (§1)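 Male C57Bl/6 mice were pretreated i.p. with drug in saline containing 2% Tween-20 and 2% PEG-400, 30 min before PTZ (100 mg/kg s.c.). Vehicle controls received the vehicle alone. Survival was recorded as animals alive at the end of the 60 min observation period after PTZ and expressed as percent (surviving/total) per group.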

[9] = Toxicity in PTZ induced C57BL/6 mouse acute seizure model assessed as mortality at 1 mg/kg, ip; assay type: organism-based; settings: in vivo; in short: as §1

In the case of CCOC(=O)Nc1ccc(NCc2ccc(C(F)(F)F)cc2)c(F)c1N, the delta(V1/2) [1] is reported as 40 mV and the Activity [2] is reported as “Active”.
In the case of CC(C)(C)CC(=O)Nc1ccc(NCc2ccc(C(F)(F)F)cc2)cc1N1CCCC1, the Stability [3] is reported as “Unstable”.
With CCCCCCCC(=O)Nc1ccc(NCc2ccc(C(F)(F)F)cc2)cc1N the Stability [3] was “Stable”.
With CC(C)(C)CC(=O)Nc1ccc(NCc2ccc(C(F)(F)F)cc2)cc1N1CCCCC1 the Stability [3] was “Unstable”.
For O=C1c2ccccc2C(Cc2ccncc2)(Cc2ccncc2)c2ccccc21, the Activity [4] was 7.3.
For CCCCCCC(=O)Nc1ccc(CCc2ccc(C(F)(F)F)cc2)cc1N, the Activity [5] was 0.0087.
With CC(C)(C)CC(=O)Nc1ccc(NCc2c(F)cccc2F)cc1N the Stability [3] was “Stable”.
In the case of CCOC(=O)Nc1ccc(NCc2ccc(F)cc2)cc1N, the Activity [2] is reported as “Active”.
For CCCCCCC(=O)Nc1ccc(NCc2ccccc2F)cc1N, the Stability [3] was “Stable”.
For CCCCCCC(=O)Nc1ccc(NCc2ccc(C(F)(F)F)cc2)cc1N, the Stability [3] was “Stable”.
For CC(C)(C)CC(=O)Nc1ccc(NCc2ccc(C(F)(F)F)cc2)cc1N, the Stability [3] was “Stable”.
With Nc1cc(NCc2ccc(C(F)(F)F)cc2)ccc1NC(=O)CCC1CCCCC1 the Stability [3] was “Stable”.
With CCCCCCC(=O)Nc1ccc(NCc2ccccc2)cc1N the Stability [3] was “Stable”.
With CC(C)(C)CC(=O)Nc1ccc(NCc2ccc(C(F)(F)F)cc2)c(F)c1N the V1/2 [6] was -30.2 mV, the Activity [2] was “Active” and the Activity [7] was 6. For the same molecule, the Activity [8] was 87% and the Activity [9] was 100%.

Source: ChEMBL document CHEMBL5126610, “Beyond Retigabine: Design, Synthesis, and Pharmacological Characterization of a Potent and Chemically Stable Neuronal Kv7 Channel Activator with Anticonvulsant Activity” (J Med Chem, 2022)
